Experimental data: PubChem BioAssay AID2247 (Johns Hopkins Ion Channel Center, 2010)
Screen size: about 300,000 compounds; about 1,200 (0.4%) were called active.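 The calls were made as follows: active = B-score over 3 SD under the library average, no early fluorescence shift, positive overall ratio signal; inactive = the rest.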 The entries come from a sample that favours actives as a whole.

target: Short transient receptor potential channel 4 (Mus musculus) (UniProt Q9QUQ5); assay: blockers of DAMGO-evoked TRPC4 calcium flux – Fluo4 calcium, HEK293 TRPC4beta/mu-opioid cells, primary screen (AID 2247); conditions: at 10 µM; active compounds read low
In short: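 Signal: kinetic Fluo4 fluorescence imaging of calcium influx. Material: stable TRPC4beta/mu-opioid receptor HEK293 cells. Probe or stimulus: DAMGO in two steps, submaximal then maximal.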

Chain of Short transient receptor potential channel 4 (Mus musculus) (Q9QUQ5 whole entry, looked up): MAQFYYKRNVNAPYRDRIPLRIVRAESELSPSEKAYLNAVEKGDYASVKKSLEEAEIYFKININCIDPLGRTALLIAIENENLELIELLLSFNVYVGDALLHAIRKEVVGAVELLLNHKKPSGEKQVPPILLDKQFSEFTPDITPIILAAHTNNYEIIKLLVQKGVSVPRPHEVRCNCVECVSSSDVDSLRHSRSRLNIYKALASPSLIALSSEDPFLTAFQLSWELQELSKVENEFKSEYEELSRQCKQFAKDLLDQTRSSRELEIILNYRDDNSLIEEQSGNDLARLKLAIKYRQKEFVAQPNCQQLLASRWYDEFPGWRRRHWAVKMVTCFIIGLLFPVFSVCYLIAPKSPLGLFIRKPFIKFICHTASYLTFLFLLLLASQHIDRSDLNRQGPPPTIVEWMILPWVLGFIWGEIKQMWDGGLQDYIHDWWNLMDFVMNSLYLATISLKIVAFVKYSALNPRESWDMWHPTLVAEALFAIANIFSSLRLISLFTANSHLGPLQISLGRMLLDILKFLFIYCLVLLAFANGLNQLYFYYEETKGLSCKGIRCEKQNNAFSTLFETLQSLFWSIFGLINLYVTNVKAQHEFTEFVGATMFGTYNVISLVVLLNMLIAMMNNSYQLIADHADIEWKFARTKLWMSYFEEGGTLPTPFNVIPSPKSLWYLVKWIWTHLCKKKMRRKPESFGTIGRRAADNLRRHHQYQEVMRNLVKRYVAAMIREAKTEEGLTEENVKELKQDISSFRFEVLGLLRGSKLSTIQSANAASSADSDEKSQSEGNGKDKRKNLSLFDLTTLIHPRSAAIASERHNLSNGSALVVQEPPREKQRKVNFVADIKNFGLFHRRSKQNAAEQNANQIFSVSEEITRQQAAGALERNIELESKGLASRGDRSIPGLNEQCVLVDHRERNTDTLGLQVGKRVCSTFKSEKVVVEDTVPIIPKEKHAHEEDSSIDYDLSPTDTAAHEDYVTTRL

Row | Structure (SMILES) | B-score
1 | Cc1[nH]n(C)c(=O)c1C(=O)c1c(-c2c(Cl)cccc2Cl)noc1C | -6 (active)
2 | CCOc1ccc(Cn2c(SCCCCC#N)nc3c2c(=O)n(C)c(=O)n3C)cc1OCC | -5 (active)
3 | Cc1ccc(NC(=O)CSc2nc(=O)n(CCN(C)C)c3c2CCCC3)c(C)c1 | inactive
4 | CCN(CC)CCN(C(=O)c1cc(Cl)sc1Cl)c1nc2cc3c(cc2s1)OCO3 | inactive
5 | Cc1ccc(-c2nn(-c3cccc(F)c3)cc2CNCCc2ccncc2)o1 | inactive
6 | COc1ccccc1CN1CCN(C(c2ccccc2)c2ccccc2)CC1 | inactive
7 | Oc1ccc(/C=N/Nc2nc(-c3ccccc3F)nc3ccccc23)c(O)c1 | inactive
8 | Cc1cccc(C2C3=C(CCCC3=O)N=C3c4ccccc4C(=O)C32)c1 (stereo unspecified) | inactive
9 | CC(c1ccccn1)N(C)C(=O)c1ccc2nc(Cc3cccc(Cl)c3)oc2c1 (stereo unspecified) | inactive
10 | CN(C)c1ccc(NC(=O)CN2C3CCCC2CC(NC(=O)c2ccccc2)C3)cc1 (stereo unspecified) | -9 (active)
11 | Cc1ccc(S(=O)(=O)N2CCC(C)CC2)cc1C(=O)NCc1ccccn1 | inactive
12 | CCc1ccc(C(=O)COC(=O)c2ccco2)cc1 | inactive
13 | COc1cc(CN2CCCC(C(=O)c3ccc(SC)cc3)C2)cc(Cl)c1O (stereo unspecified) | inactive
14 | Cc1c(CN2CCC(n3nccc3NC(=O)CCc3ccccc3)CC2)cnn1C | -7 (active)
15 | COC(=O)c1onc(-c2c(OC)cc(OC)cc2OC)c1C(=O)OC | inactive
16 | CCc1ccc(NC(=O)CN2CCC(C(=O)c3ccc(OC)cc3)CC2)cc1 | inactive
17 | CN1OC(COC(=O)c2ccc(Cl)cc2)CC1c1ccccc1 (stereo unspecified) | inactive
18 | COc1ccc(-n2ncc3c(SCC(=O)NNC(C)=O)ncnc32)cc1 | inactive
19 | CC(=O)Nc1ccc(NC(=O)COc2ccccc2C(=O)Nc2cccc(Cl)c2Cl)cc1 | inactive
20 | COc1ccc(C(=O)N/N=c2\oc3ccccc3cc2C(N)=O)cc1 | inactive
21 | COc1ccc(C(=O)NC2CC(C)(C)Cc3c2cnn3-c2ccccc2)c(OC)c1 (stereo unspecified) | inactive

Row | Structure (SMILES) | B-score
22 | CCn1c(COc2cccc(OC)c2)nnc1SCC(=O)N1CCOCC1 | inactive
23 | N#Cc1c(NC(=O)C2CC(Cl)=CCC2C(=O)O)sc2c1CCCCC2 (stereo unspecified) | -6 (active)
24 | CCC1CCCCN1S(=O)(=O)Cc1ccccc1Cl (stereo unspecified) | inactive
25 | CC(C)n1c(COc2ccccc2)nc2ccccc21 | inactive
26 | Cc1nn(-c2ccccc2)c2[nH]c(C(F)(F)F)cc(=O)c12 | -7 (active)
27 | Cc1cccc(Cn2c(SCCO)nc3c2c(=O)n(C)c(=O)n3C)c1 | inactive
28 | CCC1(c2ccccc2)NC(=O)N(CC(=O)c2ccc3c(c2)OCO3)C1=O (stereo unspecified) | inactive
29 | CC(C)c1ccc(S(=O)(=O)N2CCC3(CC2)OCCO3)cc1 | inactive
30 | CCCn1nc(NS(=O)(=O)c2ccc(F)cc2)c2cc3ccccc3nc21 | inactive
31 | O=C(O)c1n[nH]nc1-c1ccccc1 | inactive
32 | N#Cc1c(-c2ccccc2)nc(SCc2ccc([N+](=O)[O-])cc2)[nH]c1=O | inactive
33 | O=S(=O)(O)Oc1c[nH]c2ccccc12 | inactive
34 | Cc1ccc(CN2CCC(n3nccc3NC(=O)CCCc3ccccc3)CC2)o1 | inactive
35 | CCCCCCCCCCOC(=O)Cn1c(COc2ccc(C)cc2)[n+](C)c2ccccc21 | inactive
36 | Fc1ccccc1COc1cccc2cccnc12 | inactive
37 | O=C(COC(=O)c1ccc([N+](=O)[O-])cc1Cl)NC(=O)c1ccccc1 | inactive
38 | CCCCCCCCCOC1OC(CO)C(O)C(O)C1NC(C)=O (stereo unspecified) | inactive
39 | Cn1c(SCC(=O)N2CCCc3ccccc32)nc2ccccc2c1=O | inactive
40 | O=C(CN(Cc1ccc(Br)cc1)S(=O)(=O)c1ccccc1)NCc1ccncc1 | inactive
41 | CC(C)n1c(NCc2c[nH]c3ccccc23)nc2ccccc21 | -8 (active)
42 | CC1CCCCC1NC(=O)/C(C#N)=C/C=C/c1ccccc1[N+](=O)[O-] (stereo unspecified) | inactive

Row | Structure (SMILES) | B-score
43 | CCOC(=O)C1CCN(Cc2ccc(-c3ccccc3)cc2)CC1 | inactive
44 | O=C(Nc1nnc(C2=COCCO2)o1)c1ccc([N+](=O)[O-])s1 | inactive
45 | Clc1ccc(COn2c(-c3ccc(Cl)cc3Cl)nc3ncccc32)cc1 | -9 (active)
46 | COc1ccc(N2C(=O)C3C(C2=O)C(C(=O)c2ccccc2)N2CCCC32)cc1 (stereo unspecified) | inactive
47 | COc1ccc(-n2cc(CN(C)Cc3n[nH]c(=O)[nH]3)c(-c3cccc(F)c3)n2)cc1 | inactive
48 | COc1cc(CNC2CCCCC2)c(Br)cc1OC1CCCC1 | inactive
49 | COc1ccc(C(=O)Nc2ccc(-n3nncc3C(C)(C)C)cc2)cc1 | inactive
50 | Cc1cccc2cc(CN(Cc3nnnn3Cc3ccccc3)C3CCCC3)c(=O)[nH]c12 | -7 (active)
51 | COc1ccc(C(=O)C2CCCN(Cc3ccc4nonc4c3)C2)c(C)c1 (stereo unspecified) | inactive
52 | COc1cccc(CNc2ncc(-c3ccccc3)n2C)c1 | inactive
53 | Nc1ccc(OCC(O)C[n+]2ccc(CCS(=O)(=O)[O-])cc2)cc1 (stereo unspecified) | inactive
54 | Nc1nc(-c2ccccc2)cc(-c2ccccc2)n1 | inactive
55 | COC(=O)c1sccc1NC(=O)CCC1CCCC1 | inactive
56 | Cc1ccc(O)c(CNc2nc3ccccc3[nH]2)c1 | -7 (active)
57 | O=C(COc1ccccc1Cl)Nc1ccccc1C(=O)NC1CC1 | inactive
58 | Cc1c(Cl)c([N+](=O)[O-])nn1CC(=O)NCCCN1CCOCC1 | inactive
59 | Cc1ccc(-c2csc(NCCc3nc4cc(Cl)c(Cl)cc4n3CCOCCO)n2)cc1 | inactive
60 | COc1cc2ccccc2cc1C(=O)N1CCOCC1 | inactive
61 | Cc1ccc2nc(C)cc(N/N=C/c3ccc(F)cc3)c2c1 | inactive
62 | N#Cc1c(NC(=O)CCCl)sc2c1CCCCC2 | inactive
63 | Cc1sc(NC(=O)C2C3CCC(O3)C2C(=O)O)c(C(=O)OC(C)C)c1-c1ccc(Cl)cc1 (stereo unspecified) | inactive

Row | Structure (SMILES) | B-score
64 | COc1ccccc1CC(=O)Nc1ccc(F)cc1F | inactive
65 | FC(F)Oc1ccccc1NC(=S)Nc1cccc(Cl)c1Cl | -7 (active)
66 | COc1ccc(-c2n[nH]c(C)c2-c2ccccc2OC)c(O)c1 | -6 (active)
67 | N/C(=N\OC(=O)Nc1ccccc1)c1ccno1 | inactive
68 | Cc1ccc(CNC(=O)C(=O)c2cn(CC(=O)N3CCCC3)c3ccccc23)cc1 | inactive
69 | COc1ncnc2sc3c(c12)CCCC3 | -6 (active)
70 | O=C(CCN1CCc2ccccc2C(O)(c2ccccc2)C1)c1ccc2c(c1)OCCO2 (stereo unspecified) | -7 (active)
71 | O=C(NNC(=S)NCc1ccccc1)c1ccc(OC(F)F)cc1 | inactive
72 | Cc1cc(NC(=O)CN2C(=O)NC(C)(CCc3ccccc3)C2=O)no1 (stereo unspecified) | inactive
73 | O=C(Nc1ccc(N2CCCCC2)cc1)c1cc(S(=O)(=O)N2CCOCC2)ccc1F | inactive
74 | Cc1ccc(C(=O)Nc2nnc(C3=COCCO3)o2)cc1C | -6 (active)
75 | Cc1cc(CNC(=O)c2cccc([N+](=O)[O-])c2)c2ccccc2n1 | inactive
76 | CSCC[C@H](NC(=O)NCc1cccs1)C(=O)O | inactive
77 | Cc1ccc(CN(C(=O)c2sc3ccccc3c2Cl)C2CCS(=O)(=O)C2)cc1 (stereo unspecified) | inactive
78 | NS(=O)(=O)c1ccc(NC(=S)Nc2ccc(Br)c(Cl)c2)cc1 | inactive
79 | COc1ccc(CNC(=O)[C@@H]2CC=C[C@@H]3CCN(C4CC4)C(=O)[C@@H]32)cc1 | inactive
80 | C[N+](C)(C)CCOP(=O)([O-])OC[C@H](O)CO | inactive
81 | CCc1nc(SCC(=O)Nc2ccccc2OC)n[nH]1 | inactive
